Results published in publication PMC4259821 (European journal of pharmacology, 2014).
Structures can show the parent of a compound that is named as a salt.

Legend:
CaV 3.2 = CaV 3.2 (Homo sapiens, UniProt O95180); test: Calcium voltage channel 3.2 calcium mobilization assay; assay type: cell-based
NPS receptors [1] = details: calcium mobilization; ref Zhang et al., 2008; cited from earlier work
NPS receptors [2] = test: In vitro calcium mobilization assay, NPS receptor antagonism; assay type: cell-based; details: vs 13 receptors and ion channels of Table 1
delta opioid receptor = delta opioid receptor (Homo sapiens, UniProt P41143); test: Calcium mobilization assay, delta opioid receptor; assay type: cell-based
delta opioid receptor, sequence (P41143 whole entry): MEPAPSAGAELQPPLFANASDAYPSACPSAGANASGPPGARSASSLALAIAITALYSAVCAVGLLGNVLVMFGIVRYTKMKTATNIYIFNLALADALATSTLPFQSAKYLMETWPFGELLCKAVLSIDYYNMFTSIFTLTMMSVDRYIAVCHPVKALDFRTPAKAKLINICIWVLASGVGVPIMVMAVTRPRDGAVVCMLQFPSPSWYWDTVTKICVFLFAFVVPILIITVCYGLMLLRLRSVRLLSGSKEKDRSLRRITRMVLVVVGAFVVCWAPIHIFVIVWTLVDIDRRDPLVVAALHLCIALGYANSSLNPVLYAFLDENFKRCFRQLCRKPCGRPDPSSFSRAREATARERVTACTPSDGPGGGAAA

TRPV1 = TRPV1 (Homo sapiens, UniProt Q8NER1); test: Calcium mobilization assay, TRPV1; assay type: cell-based
TRPV1, sequence (Q8NER1 whole entry): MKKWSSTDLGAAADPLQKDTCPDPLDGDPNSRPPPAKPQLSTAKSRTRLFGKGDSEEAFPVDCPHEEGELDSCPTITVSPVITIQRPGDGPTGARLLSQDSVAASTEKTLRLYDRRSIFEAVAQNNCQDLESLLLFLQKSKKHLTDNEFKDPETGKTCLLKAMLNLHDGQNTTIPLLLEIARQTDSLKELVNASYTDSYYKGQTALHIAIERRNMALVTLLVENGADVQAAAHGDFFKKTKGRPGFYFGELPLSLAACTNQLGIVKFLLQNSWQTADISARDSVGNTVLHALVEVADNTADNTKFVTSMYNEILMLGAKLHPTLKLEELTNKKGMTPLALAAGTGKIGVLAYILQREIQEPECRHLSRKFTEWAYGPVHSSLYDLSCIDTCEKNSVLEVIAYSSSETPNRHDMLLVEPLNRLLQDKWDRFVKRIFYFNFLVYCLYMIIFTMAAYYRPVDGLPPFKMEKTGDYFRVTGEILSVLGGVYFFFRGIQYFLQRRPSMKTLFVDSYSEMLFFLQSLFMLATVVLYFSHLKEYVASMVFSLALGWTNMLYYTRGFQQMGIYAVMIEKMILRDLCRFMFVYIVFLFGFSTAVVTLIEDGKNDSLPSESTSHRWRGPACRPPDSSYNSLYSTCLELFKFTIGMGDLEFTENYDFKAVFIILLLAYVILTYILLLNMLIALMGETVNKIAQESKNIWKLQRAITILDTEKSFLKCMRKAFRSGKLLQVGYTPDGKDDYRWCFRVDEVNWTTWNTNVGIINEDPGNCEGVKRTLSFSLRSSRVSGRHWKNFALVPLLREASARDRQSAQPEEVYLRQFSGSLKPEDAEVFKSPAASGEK
Summary of the method: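 HEK293 cells stably expressing human TRPV1, plated overnight at 30,000 cells/well on PEI-coated plates in DMEM-HG with 10% FBS. Calcium 5 dye in HBSS, 20 mM HEPES, 2.5 mM probenecid, pH 7.4, for 45 min at 37°C. Antagonist mode: 15 min compound pretreatment, then EC50–EC80 capsaicin. Agonist mode: compound added directly. Three-parameter logistic fit.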

ICSS in rats = test: Intracranial self-stimulation; assay type: in vivo, rat; details: i.p.
mu opioid receptor = mu opioid receptor (Homo sapiens, UniProt P35372); test: Calcium mobilization assay, mu opioid receptor; assay type: cell-based
mu opioid receptor, sequence (P35372 whole entry): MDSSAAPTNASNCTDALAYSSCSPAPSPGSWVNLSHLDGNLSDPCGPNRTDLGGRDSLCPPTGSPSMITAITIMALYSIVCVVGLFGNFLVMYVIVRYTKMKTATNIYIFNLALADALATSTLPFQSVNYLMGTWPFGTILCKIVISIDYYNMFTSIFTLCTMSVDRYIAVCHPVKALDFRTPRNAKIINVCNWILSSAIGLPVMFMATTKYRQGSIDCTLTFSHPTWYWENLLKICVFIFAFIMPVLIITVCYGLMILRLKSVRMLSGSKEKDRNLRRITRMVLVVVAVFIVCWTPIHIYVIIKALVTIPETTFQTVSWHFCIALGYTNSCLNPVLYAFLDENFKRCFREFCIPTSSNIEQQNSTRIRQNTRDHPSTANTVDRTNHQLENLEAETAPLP

CB2 = CB2 (Homo sapiens, UniProt P34972); test: Calcium mobilization assay, CB2; assay type: cell-based
CB2, sequence (P34972 whole entry): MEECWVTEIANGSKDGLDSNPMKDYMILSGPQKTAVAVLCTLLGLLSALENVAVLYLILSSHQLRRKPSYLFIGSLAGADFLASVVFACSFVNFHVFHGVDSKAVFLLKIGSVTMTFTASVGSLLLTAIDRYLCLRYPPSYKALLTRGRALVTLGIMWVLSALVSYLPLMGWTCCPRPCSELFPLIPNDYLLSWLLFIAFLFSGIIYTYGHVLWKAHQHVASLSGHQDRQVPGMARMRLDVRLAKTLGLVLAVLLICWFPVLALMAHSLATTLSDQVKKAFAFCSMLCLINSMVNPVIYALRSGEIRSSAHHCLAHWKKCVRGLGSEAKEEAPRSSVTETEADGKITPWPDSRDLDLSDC

5HT1A = target: T1, 5HT1A (Homo sapiens, UniProt P08908); test: Calcium mobilization assay, 5-HT1A; assay type: cell-based
T1 sequence (P08908 1-422): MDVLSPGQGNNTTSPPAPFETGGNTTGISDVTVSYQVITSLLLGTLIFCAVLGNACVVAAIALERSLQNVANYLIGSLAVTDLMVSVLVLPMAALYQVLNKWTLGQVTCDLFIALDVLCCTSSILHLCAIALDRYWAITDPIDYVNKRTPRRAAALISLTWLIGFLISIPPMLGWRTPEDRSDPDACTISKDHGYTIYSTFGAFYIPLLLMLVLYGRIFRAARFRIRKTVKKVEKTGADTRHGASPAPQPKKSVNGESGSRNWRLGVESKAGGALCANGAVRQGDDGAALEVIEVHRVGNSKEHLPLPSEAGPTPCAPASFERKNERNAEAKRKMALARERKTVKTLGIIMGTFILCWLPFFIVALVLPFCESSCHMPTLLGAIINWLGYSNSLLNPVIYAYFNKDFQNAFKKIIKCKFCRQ
Summary of the method: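 CHO-Gα16 cells stably expressing human 5-HT1A, plated overnight at 25,000 cells/well in Ham's F12 with 10% FBS. Calcium 5 dye (1:40) in HBSS, 20 mM HEPES, 2.5 mM probenecid, pH 7.4, for 45 min at 37°C. Agonist mode: compound added at 10 s, fluorescence read 90 s. Antagonist mode: 15 min compound pretreatment, then EC50–EC80 5-HT. Three-parameter logistic fit.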

CB1 = CB1 (Homo sapiens, UniProt P21554); test: Calcium mobilization assay, CB1; assay type: cell-based
CB1, sequence (P21554 whole entry): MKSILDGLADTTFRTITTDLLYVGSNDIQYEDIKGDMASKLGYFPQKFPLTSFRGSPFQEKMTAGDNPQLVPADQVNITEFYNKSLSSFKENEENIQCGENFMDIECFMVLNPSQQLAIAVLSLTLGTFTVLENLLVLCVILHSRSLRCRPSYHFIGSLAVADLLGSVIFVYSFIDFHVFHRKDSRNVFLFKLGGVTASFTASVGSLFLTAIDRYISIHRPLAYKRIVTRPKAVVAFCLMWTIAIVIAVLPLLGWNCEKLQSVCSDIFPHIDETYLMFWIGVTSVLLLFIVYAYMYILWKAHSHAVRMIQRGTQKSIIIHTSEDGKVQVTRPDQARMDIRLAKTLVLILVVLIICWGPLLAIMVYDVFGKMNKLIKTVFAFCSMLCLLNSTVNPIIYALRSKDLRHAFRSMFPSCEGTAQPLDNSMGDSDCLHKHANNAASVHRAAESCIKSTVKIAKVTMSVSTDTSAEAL

[3] = test system: food-maintained responding; details: rats, ref Schmoutz et al., 2012, cited from earlier work
[4] = test system: cocaine self-administration; details: rats; 5–30 mg/kg i.p.; ref Schmoutz et al., 2012; cited from earlier work
5HT2B = 5HT2B (Homo sapiens, UniProt P41595); test: Calcium mobilization assay, 5-HT2B; assay type: cell-based
5HT2B, sequence (P41595 whole entry): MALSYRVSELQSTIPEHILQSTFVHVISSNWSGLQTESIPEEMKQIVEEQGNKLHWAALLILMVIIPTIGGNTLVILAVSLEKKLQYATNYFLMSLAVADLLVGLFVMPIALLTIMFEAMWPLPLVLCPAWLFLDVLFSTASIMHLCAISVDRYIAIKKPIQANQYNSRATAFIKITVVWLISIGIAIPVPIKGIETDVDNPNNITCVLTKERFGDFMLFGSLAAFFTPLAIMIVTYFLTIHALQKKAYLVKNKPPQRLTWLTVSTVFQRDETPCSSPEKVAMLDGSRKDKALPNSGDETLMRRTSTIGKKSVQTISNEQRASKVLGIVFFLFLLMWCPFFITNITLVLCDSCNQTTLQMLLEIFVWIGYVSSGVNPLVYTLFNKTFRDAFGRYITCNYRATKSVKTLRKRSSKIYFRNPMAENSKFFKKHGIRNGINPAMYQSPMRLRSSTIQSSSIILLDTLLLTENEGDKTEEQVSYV
Summary of the method: (§1)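 Stable human 5-HT2A or 5-HT2B HEK293 cells were plated overnight on PEI-coated plates at 40,000 or 35,000 cells/well in DMEM-HG, 10% FBS, 15 mM HEPES. Calcium 5 dye was loaded for 45 min at 37°C in HBSS/HEPES/probenecid, pH 7.4. Antagonist mode used 15 min compound pretreatment, then EC50–EC80 5-HT. Peak fluorescence change was fit to a three-parameter logistic.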

hTAAR1 = target: T2, hTAAR1 (Homo sapiens, UniProt Q96RJ0); test: hTAAR1 cAMP assay; assay type: cell-based
T2 sequence (Q96RJ0 1-339): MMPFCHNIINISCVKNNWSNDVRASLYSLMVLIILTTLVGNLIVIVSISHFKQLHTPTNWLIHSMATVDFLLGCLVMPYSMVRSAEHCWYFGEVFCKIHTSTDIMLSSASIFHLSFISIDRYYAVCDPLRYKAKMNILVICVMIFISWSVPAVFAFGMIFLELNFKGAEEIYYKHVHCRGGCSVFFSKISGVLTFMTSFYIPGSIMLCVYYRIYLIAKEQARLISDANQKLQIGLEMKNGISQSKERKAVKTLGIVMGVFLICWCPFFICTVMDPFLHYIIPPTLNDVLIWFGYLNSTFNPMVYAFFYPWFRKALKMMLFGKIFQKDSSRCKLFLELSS

5HT2A = 5HT2A (Homo sapiens, UniProt P28223); test: Calcium mobilization assay, 5-HT2A; assay type: cell-based
5HT2A, sequence (P28223 whole entry): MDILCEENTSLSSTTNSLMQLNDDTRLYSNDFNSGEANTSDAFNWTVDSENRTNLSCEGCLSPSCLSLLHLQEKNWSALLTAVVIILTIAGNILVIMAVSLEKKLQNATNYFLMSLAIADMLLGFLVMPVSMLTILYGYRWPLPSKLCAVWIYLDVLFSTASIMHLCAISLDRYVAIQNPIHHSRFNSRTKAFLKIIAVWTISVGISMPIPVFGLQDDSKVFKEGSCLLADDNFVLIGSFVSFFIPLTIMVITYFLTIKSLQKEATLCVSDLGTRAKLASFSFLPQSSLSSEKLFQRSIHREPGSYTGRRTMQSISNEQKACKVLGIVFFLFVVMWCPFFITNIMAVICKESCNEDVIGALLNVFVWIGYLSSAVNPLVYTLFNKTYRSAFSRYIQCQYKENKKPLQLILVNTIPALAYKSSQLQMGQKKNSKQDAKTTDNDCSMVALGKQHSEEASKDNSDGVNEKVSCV
Summary of the method: as §1

CaV 3.1 = CaV 3.1 (Homo sapiens, UniProt O43497); test: Calcium voltage channel 3.1 calcium mobilization assay; assay type: cell-based
APJ (Apelin) = target: T3, APJ (Apelin) (Homo sapiens, UniProt P35414); test: Calcium mobilization assay, APJ; assay type: cell-based
T3 sequence (P35414 1-380): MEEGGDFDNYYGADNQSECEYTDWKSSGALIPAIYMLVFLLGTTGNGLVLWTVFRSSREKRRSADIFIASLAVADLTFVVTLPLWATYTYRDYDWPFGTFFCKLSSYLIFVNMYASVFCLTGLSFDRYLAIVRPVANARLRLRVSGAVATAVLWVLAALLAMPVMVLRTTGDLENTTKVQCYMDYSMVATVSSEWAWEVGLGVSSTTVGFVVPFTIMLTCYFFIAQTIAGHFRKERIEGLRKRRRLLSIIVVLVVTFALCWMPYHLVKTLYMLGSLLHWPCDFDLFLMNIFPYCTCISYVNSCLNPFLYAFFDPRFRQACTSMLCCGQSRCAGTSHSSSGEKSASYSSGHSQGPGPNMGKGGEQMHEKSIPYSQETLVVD
Summary of the method: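 CHO-Gα16-APJ cells were plated overnight at 30,000 cells/well in DMEM/F12 with 10% FBS and loaded with Calcium 5 dye for 45 min at 37°C. Compound dilutions contained BSA/DMSO: 2.25% BSA/9% DMSO for pretreatment, 0.25% BSA/1% DMSO for treatment. Antagonist mode: 15 min pretreatment, then EC50–EC80 apelin. Fluorescence was read on FLIPR or FlexStation. EC50/IC50 came from a three-parameter logistic fit.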

kappa opioid receptor = kappa opioid receptor (Homo sapiens, UniProt P41145); test: Calcium mobilization assay, kappa opioid receptor; assay type: cell-based
kappa opioid receptor, sequence (P41145 whole entry): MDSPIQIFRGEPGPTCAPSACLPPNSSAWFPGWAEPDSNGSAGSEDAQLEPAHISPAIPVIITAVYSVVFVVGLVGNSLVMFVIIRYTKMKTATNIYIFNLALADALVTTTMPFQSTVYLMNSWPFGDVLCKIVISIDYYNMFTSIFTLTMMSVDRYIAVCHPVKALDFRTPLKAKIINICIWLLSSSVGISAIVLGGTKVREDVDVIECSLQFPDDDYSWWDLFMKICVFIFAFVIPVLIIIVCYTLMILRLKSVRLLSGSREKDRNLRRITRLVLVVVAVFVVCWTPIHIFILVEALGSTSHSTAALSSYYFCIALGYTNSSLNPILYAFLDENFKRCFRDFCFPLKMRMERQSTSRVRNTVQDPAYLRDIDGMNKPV

Structure (SMILES): O=C(NCCN1CCCCC1)N1CCN2C(=O)OC(c3ccccc3)(c3ccccc3)C2C1 (stereo not shown) [RTI-118, 3-oxo-1,1-diphenyl-N-(2-(piperidin-1-yl)ethyl)tetrahydro-1H-oxazolo[3,4-a]pyrazine-7(3H)-carboxamide]
- IC50 (CaV 3.2): > 10 µM
- Ke value as an antagonist at NPS receptors (NPS receptors [1]): 109 ± 23 nM
- Selectivity for NPS receptors relative to the other targets (NPS receptors [2]): at least 100 fold
- EC50 (delta opioid receptor): > 10 µM
- IC50 (delta opioid receptor): > 10 µM
- EC50 (TRPV1): > 10 µM
- IC50 (TRPV1): > 10 µM
- Effect on ICSS, drug alone (ICSS in rats; 10 mg/kg RTI-118): significantly increased ICSS at one frequency (1.9 log Hz)
- Effect of pretreatment on MDPV-induced facilitation of ICSS (ICSS in rats; 32 mg/kg RTI-118 + 3.2 mg/kg MDPV): did not alter MDPV-induced facilitation of ICSS
- Effect on ICSS, drug alone (ICSS in rats; 32 mg/kg RTI-118, first group of rats): significantly decreased ICSS at only one frequency (2.05 log Hz)
- Effect on ICSS, drug alone (ICSS in rats; 32 mg/kg RTI-118, second group of rats (MDPV study)): did not significantly alter ICSS at any frequency
- Effect on ICSS, drug alone (ICSS in rats; low doses of 3.2–10 mg/kg RTI-118): had little effect on ICSS
- Effect of pretreatment on cocaine-induced facilitation of ICSS (ICSS in rats; pretreatment + 10 mg/kg cocaine vs vehicle + 10 mg/kg cocaine): attenuation of cocaine effects was statistically significant only at the highest RTI-118 dose (32 mg/kg)
- EC50 (mu opioid receptor): > 10 µM
- IC50 (mu opioid receptor): > 10 µM
- EC50 (CB2): > 10 µM
- IC50 (CB2): > 10 µM
- EC50 (5HT1A): > 10 µM
- IC50 (5HT1A): > 10 µM
- EC50 (CB1): > 10 µM
- IC50 (CB1): > 10 µM
- Reduction in rates of food-maintained responding ([3]; 30 mg/kg): up to 20%
- Effect on rates of food-maintained responding ([3]; doses up to 20 mg/kg IP): had no effect on rates of food-maintained responding
- Effect on cocaine self-administration [4]: dose-dependent and nearly complete elimination of cocaine self-administration
- EC50 (5HT2B): > 10 µM
- IC50 (5HT2B): > 10 µM
- EC50 (hTAAR1): > 10 µM
- IC50 (hTAAR1): > 10 µM
- EC50 (5HT2A): > 10 µM
- IC50 (5HT2A): > 10 µM
- IC50 (CaV 3.1): > 10 µM
- EC50 (APJ (Apelin)): > 10 µM
- IC50 (APJ (Apelin)): > 10 µM
- EC50 (kappa opioid receptor): > 10 µM
- IC50 (kappa opioid receptor): > 10 µM

Structure (SMILES): CCCC(C(=O)c1ccc2c(c1)OCO2)N1CCCC1.Cl (racemic) [MDPV, (±)-3,4-methylenedioxypyrovalerone HCl, reference compound]
- Effect on ICSS, drug alone (ICSS in rats; 3.2 mg/kg MDPV vs vehicle + vehicle): facilitated ICSS across a broad range of frequencies (1.75–2.05 log Hz)

Structure (SMILES): COC(=O)[C@H]1[C@@H](OC(=O)c2ccccc2)C[C@@H]2CC[C@H]1N2C [Cocaine, (−)-Cocaine HCl, reference compound]
- Effect on ICSS, drug alone (ICSS in rats; 10 mg/kg cocaine): facilitated ICSS across a broad range of six frequencies (1.75–2.0 log Hz)
